This is an account of results in ChEMBL document CHEMBL4354812, “N-Benzyl/Aryl Substituted Tryptanthrin as Dual Inhibitors of Indoleamine 2,3-Dioxygenase and Tryptophan 2,3-Dioxygenase” (J Med Chem, 2019).

Test [1] deals with T1, Tryptophan 2,3-dioxygenase (Homo sapiens, UniProt P48775). Briefly: Binding affinity to human TDO assessed as change in spectral signal at 200 uM by CPMG NMR spectrometry analysis.
Target sequence in this assay (P48775 whole entry, looked up): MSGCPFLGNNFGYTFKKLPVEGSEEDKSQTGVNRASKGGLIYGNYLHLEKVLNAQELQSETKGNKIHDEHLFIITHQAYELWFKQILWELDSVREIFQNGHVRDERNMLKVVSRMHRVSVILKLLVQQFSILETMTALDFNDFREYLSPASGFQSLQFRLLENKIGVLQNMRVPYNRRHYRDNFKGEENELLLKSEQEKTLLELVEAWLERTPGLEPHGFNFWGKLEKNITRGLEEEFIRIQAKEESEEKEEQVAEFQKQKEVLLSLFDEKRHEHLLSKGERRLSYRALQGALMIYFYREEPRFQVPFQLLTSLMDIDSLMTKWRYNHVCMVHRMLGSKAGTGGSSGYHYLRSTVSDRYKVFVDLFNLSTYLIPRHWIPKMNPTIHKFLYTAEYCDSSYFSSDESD
Test [2] concerns Mus musculus. Briefly: In vivo inhibition of IDO1/2/TDO in C57BL/6 mouse assessed as decrease in LPS-stimulated kynurenine pathway by measuring increase in serum tryptophan level at 60 mg/kg, ig pretreated for 24 hrs with Escherichia coli LPS followed by compound treatment measured at 12 hrs post-treatment by HPLC analysis. The format is functional, organism-based. The gist of the method: (§1)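 C57BL/6 mice were given ip saline or E. coli LPS 5 mg/kg. 24 h later they received ig 60 mg/kg compound or 0.5% CMC-Na. Blood was taken at 1, 6, 12, 24 and 30 h after dosing. Serum Trp and Kyn were measured by HPLC and the Kyn/Trp ratio calculated. n = 3–5 mice/group.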

Test [3] concerns Mus musculus. Briefly: In vivo inhibition of IDO1/2/TDO in C57BL/6 mouse assessed as decrease in LPS-stimulated kynurenine pathway by measuring increase in serum tryptophan level at 60 mg/kg, ig pretreated for 24 hrs with Escherichia coli LPS followed by compound treatment measured at 24 hrs post-treatment by HPLC analysis. In kind it is functional, organism-based. The method in brief:
as §1

The subject of test [4] is Mus musculus. Nature of the test: In vivo blockade of kynurenine pathway in Kunming mouse implanted with mouse H22 cells assessed as decrease in kynurenine level in serum at 45 mg/kg, po qd for 2 weeks by HPLC analysis. In kind it is functional, organism-based. The gist of the method: (§2)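 H22 tumor-bearing Kunming mice received oral dosing once daily in 0.5% CMC-Na for 2 weeks. Serum Trp and Kyn were measured by HPLC on a C18 column with 15 mM sodium acetate (pH 3.6) containing 4% acetonitrile, UV detection at 280 and 360 nm. Kyn/Trp ratio calculated. n = 9–10/group.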

Test [5] relates to Mus musculus. Nature of the test: In vivo inhibition of IDO1/2/TDO in C57BL/6 mouse assessed as decrease in LPS-stimulated kynurenine pathway by measuring decrease in ratio of kynurenine to tryptophan level in serum at 60 mg/kg, ig pretreated for 24 hrs with Escherichia coli LPS followed by compound treatment measured at 24 hrs post-treatment by HPLC analysis. The format is functional, organism-based. The gist of the method:
as §1

The species named for test [6] is Homo sapiens. Briefly: Inhibition of IDO1/TDO in IFNgamma-treated human HeLa cells assessed as T cell proliferation at 40 nM measured after 2 days in presence of IL-2, anti-CD3 and IFN-gamma by CFSE dye based flow cytometry analysis (reference value: 11.7 %). On the set-up: scale not given: the % may be the effect or the level left. The method in brief:
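CFSE-labelled human PBMC lymphocytes (1 × 10⁶/well) were cocultured with HeLa cells (2 × 10⁵/well), a 5:1 ratio, in 150 U/mL IL-2, 100 ng/mL anti-CD3 and 60 ng/mL IFN-γ. Compound was tested at 40 nM, 200 nM, 500 nM or 1 μM. Proliferation was read by flow cytometry after 2 days, three independent experiments.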

The target in test [7] is T1, Tryptophan 2,3-dioxygenase. Briefly: Uncompetitive inhibition of recombinant human TDO expressed in Escherichia coli BL21 (DE3) assessed as assessed as inhibition constant using varying concentration of L-tryptophan as substrate by Dixon plot analysis. The method in brief:
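Enzymatic assays of the kynurenine-forming reaction were run with varying L-Trp. Ki was derived by plotting [S]/V against inhibitor concentration [I], with inhibition type assigned from the graphical pattern.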
Target sequence in this assay (P48775 whole entry): as the sequence (P48775 whole entry, looked up) above

Test [8] deals with Mus musculus. Nature of the test: In vivo inhibition of IDO1/2/TDO in C57BL/6 mouse assessed as decrease in LPS-stimulated kynurenine pathway by measuring effect on kynurenine level at 60 mg/kg, ig pretreated for 24 hrs with Escherichia coli LPS followed by compound treatment measured at 1 to 30 hrs post-treatment by HPLC analysis. The format is functional, organism-based. The method in brief: as §1

Test [9] has as its system H22. Nature of the test: Antitumor activity against mouse H22 cells implanted in Kunming mouse assessed as reduction in tumor weight at 45 mg/kg, po qd administered for 2 weeks and measured post-treatment relative to control. On the set-up: scale not given: the % may be the effect or the level left. The format is functional. The method in brief: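 Tumor cells (LLC, or H22 ascites cells after two intraperitoneal passages in Kunming mice) injected sc into the right forelimb at 2 × 10⁶ per mouse, in female 6–8-week C57BL/6 or Kunming mice. Oral dosing once daily began at 5 mm tumor diameter and continued 2 weeks. Vehicle was 0.5% CMC-Na. Volume was read by caliper every 2 days as long × short²/2. Tumors were weighed at sacrifice. n = 9–10/group.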

Test [10] relates to Mus musculus. Nature of the test: In vivo blockade of kynurenine pathway in Kunming mouse implanted with mouse H22 cells assessed as decrease in kynurenine/tryptophan ratio in serum at 45 mg/kg, po qd for 2 weeks by HPLC analysis. The format is functional, organism-based. The gist of the method:
as §2

Calls of active or inactive are those of the source. The calls are words filed in the database; no cut-off is given here.

Consider `CN1CCN(Cc2ccc3nc4n(c(=O)c3c2)-c2ccc(F)cc2C4=O)CC1`, for which the result in test [1], in [4] and in test [10] was Active. For the same compound, the inhibition entry in test [2], in test [3] and in test [5] was “Active” in each case. For the same compound, the Activity in test [6] amounted to 37.2%; in test [9] it was 55.4%. In addition, the Ki in test [7] amounted to 310 nM. In [8], the inhibition entry is “inactive”.

The Ki is the dissociation constant of the complex between target and ligand, obtained from inhibition or displacement.
